This note sets out measurements from ChEMBL document CHEMBL1136227, “Regulation of gene expression by synthetic dimerizers with novel specificity” (Bioorg Med Chem Lett, 2003).

Broadly, the IC50 is the concentration that inhibits the measured activity by half. The low end stands for inhibition by little substance, the high end for a need for much substance. As a reminder, the EC50 is the midpoint of the concentration-response curve. A low value points to an effect from little substance.

In assay [1] the target is Peptidyl-prolyl cis-trans isomerase FKBP1A (Homo sapiens, UniProt P62942, F36V). Put plainly: Inhibition of binding to Phe36Val (F36V) mutant of FK506 binding protein 12. The essentials:
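Fluorescence polarization competition assay with F36V-FKBP12, testing monomeric FKBP ligands. IC50 = monomer concentration reducing probe binding by 50%.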

Assay [2] relates to HT-1080. Nature of the assay: (§1) Compound was induced transcription in transiently transfected with constructs encoding separate DNA-binding domain and activation domain proteins in HT1080 human fibrosarcoma cells. The assay is classed as functional. The essentials: (§2)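 HT1080 human fibrosarcoma cells, transiently or stably transfected with separate DNA-binding domain and activation domain fusions, each carrying three tandem F36V-FKBP copies, plus a SEAP reporter responsive to the reconstituted factor. Dimerizer titrated; secreted SEAP measured. EC50 = dimerizer concentration giving 50% of peak SEAP expression; peak level also expressed relative to a reference dimerizer.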

Assay [3] has as its system HT-1080. Nature of the assay: (§3) Compound was induced transcription stably transfected with constructs encoding separate DNA-binding domain and activation domain proteins in HT1080 human fibrosarcoma cells. The class given is functional. The essentials:
as §2

Assay [4] relates to HT-1080. Described as §3. The assay is classed as functional, cell-based. The method in brief: as §2
The test system of assay [5] is HT-1080. Described as §1. The assay is classed as functional, cell-based. The essentials:
as §2

Assay [6] has as its system HT-1080. Put plainly: Compound was induced transcription stably transfected with constructs encoding separate DNA-binding domain and activation domain proteins in HT1080 human fibrosarcoma cells; No induction. The assay is classed as functional, cell-based. The method in brief:
as §2

The test system of assay [7] is HT-1080. Put plainly: Compound was induced transcription stably transfected with constructs encoding separate DNA-binding domain and activation domain proteins in HT1080 human fibrosarcoma cells;No induction. The assay is classed as functional, cell-based. The essentials: as §2

Chain of Peptidyl-prolyl cis-trans isomerase FKBP1A (P62942 2-108 F37V limits assumed): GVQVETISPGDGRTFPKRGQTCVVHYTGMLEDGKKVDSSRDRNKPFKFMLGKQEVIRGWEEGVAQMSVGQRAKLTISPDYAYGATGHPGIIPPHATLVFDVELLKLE

In assay [1], `COc1ccc(CC[C@@H](OC(=O)[C@@H]2CCCCN2C(=O)[C@@H](C)c2cc(OC)c(OC)c(OC)c2)c2cccc(OCC(=O)O)c2)cc1OC` came in with a half-inhibitory concentration (IC50) of 8.2 nM.

`CCC(CC)NC(=O)N1CCCC[C@H]1C(=O)O[C@H](CCc1ccc(OC)c(OC)c1)c1cccc(OCC(=O)O)c1` displayed an IC50 in assay [1] of 64 nM.

Molecule `CC[C@H](C(=O)N1CCCC[C@H]1C(=O)O[C@H](CCc1cccnc1)c1cccc(OCC(=O)O)c1)c1cc(OC)c(OC)c(OC)c1` had an IC50 in assay [1] of 15 nM.

Take `CCC(CC)NC(=O)N1CCCC[C@H]1C(=O)O[C@H](CCc1ccc(OC)c(OC)c1)c1cccc(OCC(=O)NCCNC(=O)COc2cccc([C@@H](CCc3ccc(OC)c(OC)c3)OC(=O)[C@@H]3CCCCN3C(=O)NC(CC)CC)c2)c1`: the Expression in the assay with HT-1080 [2] is 138%; with HT-1080 [3], 106%. For the same molecule, the EC50 with HT-1080 [4] is 19 nM; in the assay on HT-1080 [5] it was 11 nM.

Consider `CC[C@H](C(=O)N1CCCC[C@H]1C(=O)O[C@H](CCc1cccnc1)c1cccc(OCC(=O)NCCNC(=O)COc2cccc([C@@H](CCc3cccnc3)OC(=O)[C@@H]3CCCCN3C(=O)[C@@H](CC)c3cc(OC)c(OC)c(OC)c3)c2)c1)c1cc(OC)c(OC)c(OC)c1`, for which the half-maximal effective concentration (EC50) entry was “No induction” with HT-1080 [6] and 82 nM in the assay on HT-1080 [5]. Moreover, the Expression in the assay with HT-1080 [2] is on record as 29%.

`CC[C@H](C(=O)N1CCCC[C@H]1C(=O)O[C@H](CCc1ccccc1)c1cccc(OCC(=O)O)c1)c1cc(OC)c(OC)c(OC)c1`: the IC50 in assay [1] worked out at 5.5 nM.

In turn, `CCC(C)(C)C(=O)C(=O)N1CCCC[C@H]1C(=O)O[C@H](CCc1ccc(OC)c(OC)c1)c1cccc(OCC(=O)O)c1` gave an IC50 in assay [1] of 44 nM.

`CC[C@H](C(=O)N1CCCC[C@H]1C(=O)O[C@H](CCc1ccc(OC)c(OC)c1)c1cccc(OCC(=O)O)c1)c1ccc2c(c1)OCO2` showed a half-maximal inhibitory concentration (IC50) in assay [1] of 26 nM.

For `CC[C@H](C(=O)N1CCCC[C@H]1C(=O)O[C@H](CCc1ccc(OC)c(OC)c1)c1cccc(OCC(=O)NCCNC(=O)COc2cccc([C@@H](CCc3ccc(OC)c(OC)c3)OC(=O)[C@@H]3CCCCN3C(=O)[C@@H](CC)c3ccccc3)c2)c1)c1ccccc1`, the Expression with HT-1080 [2] and in the assay on HT-1080 [3] was 100% throughout. In addition, the EC50 in the assay with HT-1080 [4] amounted to 8 nM; with HT-1080 [5], 4 nM.

In the case of `CC[C@H](C(=O)N1CCCC[C@H]1C(=O)O[C@H](CCc1ccc(OC)c(OC)c1)c1cccc(OCC(=O)NCCNC(=O)COc2cccc([C@@H](CCc3ccc(OC)c(OC)c3)OC(=O)[C@@H]3CCCCN3C(=O)[C@@H](CC)c3ccc4c(c3)OCO4)c2)c1)c1ccc2c(c1)OCO2`, the Expression in the assay on HT-1080 [2] came out at 105%; in the assay on HT-1080 [3] it was 53%. Further, the EC50 in the assay on HT-1080 [4] amounted to 9 nM; with HT-1080 [5], 6 nM.

Turning to `CO[C@H]1C[C@@H](C)C/C(C)=C/[C@@H](C/C=C/CC2/C=C(\C)C[C@H](C)C[C@H](OC)[C@H]3O[C@@](O)(C(=O)C(=O)N4CCCCC4C(=O)O[C@H](/C(C)=C/[C@@H]4CC[C@@H](O)[C@H](OC)C4)[C@H](C)[C@@H](O)CC2=O)[C@H](C)C[C@H]3OC)C(=O)C[C@H](O)[C@@H](C)[C@@H](/C(C)=C/[C@@H]2CC[C@@H](O)[C@H](OC)C2)OC(=O)C2CCCCN2C(=O)C(=O)C2O[C@H]1[C@H](OC)C[C@H]2C` (some centres undefined), the EC50 result in the assay with HT-1080 [6] was “No induction”; with HT-1080 [5] it was 189 nM. This molecule also had an Expression in the assay on HT-1080 [2] of 39%.

`COc1ccc(CC[C@@H](OC(=O)[C@@H]2CCCCN2C(=O)[C@@H](C)c2cc(OC)c(OC)c(OC)c2)c2cccc(OCC(=O)NCCNC(=O)COc3cccc([C@@H](CCc4ccc(OC)c(OC)c4)OC(=O)[C@@H]4CCCCN4C(=O)[C@@H](C)c4cc(OC)c(OC)c(OC)c4)c3)c2)cc1OC` had an Expression in the assay with HT-1080 [2] of 89%. Also, the concentration for a half-maximal effect (EC50) result with HT-1080 [7] was “No induction”; in the assay with HT-1080 [5], 4 nM.

With `CCC(C)(C)C(=O)C(=O)N1CCCC[C@H]1C(=O)O[C@H](CCc1ccc(OC)c(OC)c1)c1cccc(OCC(=O)NCCNC(=O)COc2cccc([C@@H](CCc3ccc(OC)c(OC)c3)OC(=O)[C@@H]3CCCCN3C(=O)C(=O)C(C)(C)CC)c2)c1`, the Expression worked out at 149% in the assay on HT-1080 [2] and 17% in the assay with HT-1080 [3]. The EC50 was found to be 294 nM in the assay on HT-1080 [4] and 177 nM in the assay on HT-1080 [5].

Consider `CC[C@@H]1/C=C(\C)C[C@H](C)C[C@H](OC)[C@H]2OC(C(=O)C(=O)N3CCCCC3C(=O)O[C@H](/C(C)=C/[C@@H]3CC[C@@H](O)[C@H](OC)C3)[C@H](C)[C@@H](O)CC1=O)[C@H](C)C[C@H]2OC` (some centres undefined), for which the IC50 in assay [1] turned out to be 12 nM.

With `COc1ccc(CC[C@@H](OC(=O)[C@@H]2CCCCN2C(=O)Cc2ccccc2)c2cccc(OCC(=O)NCCNC(=O)COc3cccc([C@@H](CCc4ccc(OC)c(OC)c4)OC(=O)[C@@H]4CCCCN4C(=O)Cc4ccccc4)c3)c2)cc1OC`, the results for the Expression with HT-1080 [2] and in the assay with HT-1080 [3] were 150% and 7%, respectively. In addition, the EC50 turned out to be 10 nM in the assay with HT-1080 [4] and 20 nM in the assay with HT-1080 [5].

On to `CC[C@H](C(=O)N1CCCC[C@H]1C(=O)O[C@H](CCc1ccccc1)c1cccc(OCC(=O)NCCNC(=O)COc2cccc([C@@H](CCc3ccccc3)OC(=O)[C@@H]3CCCCN3C(=O)[C@@H](CC)c3cc(OC)c(OC)c(OC)c3)c2)c1)c1cc(OC)c(OC)c(OC)c1`, for which the figures for the EC50 entry in the assay on HT-1080 [6] and in the assay on HT-1080 [5] were “No induction” and 57 nM, respectively. In the assay with HT-1080 [2], this molecule returned an Expression of 97%.

For `CC[C@H](C(=O)N1CCCC[C@H]1C(=O)O[C@H](CCc1ccc(OC)c(OC)c1)c1cccc(OCC(=O)O)c1)c1cc(OC)c(OC)c(OC)c1` (stereo in doubt; form 1), in assay [1], the IC50 came to 8.2 nM.

Molecule `CC[C@H](C(=O)N1CCCC[C@H]1C(=O)O[C@H](CCc1ccc(OC)c(OC)c1)c1cccc(OCC(=O)NCCNC(=O)COc2cccc([C@@H](CCc3ccc(OC)c(OC)c3)OC(=O)[C@@H]3CCCCN3C(=O)[C@@H](CC)c3cc(OC)c(OC)c(OC)c3)c2)c1)c1cc(OC)c(OC)c(OC)c1` (stereo in doubt; form 1) [RIMIDUCID] came in with an EC50 in the assay on HT-1080 [5] of 3 nM.

With `CC[C@H](C(=O)N1CCCC[C@H]1C(=O)O[C@H](CCc1ccc(OC)c(OC)c1)c1cccc(OCC(=O)O)c1)c1cc(OC)c(OC)c(OC)c1` (stereo in doubt; form 2), the concentration for half-maximal inhibition (IC50) in assay [1] was found to be 8.2 nM.

As to `CC[C@H](C(=O)N1CCCC[C@H]1C(=O)O[C@H](CCc1ccc(OC)c(OC)c1)c1cccc(OCC(=O)NCCNC(=O)COc2cccc([C@@H](CCc3ccc(OC)c(OC)c3)OC(=O)[C@@H]3CCCCN3C(=O)[C@@H](CC)c3cc(OC)c(OC)c(OC)c3)c2)c1)c1cc(OC)c(OC)c(OC)c1` (stereo in doubt; form 2) [RIMIDUCID], the EC50 entry in the assay with HT-1080 [6] is on record as “No induction”. Besides, in the assay with HT-1080 [2], the Expression was found to be 79%.
